Values after ≈ are worked out from the molar mass of the structure shown.
Experiments:
MCF7 [1] = test: Cytotoxicity against human MCF7 cells assessed as cell growth inhibition after 72 hrs by MTT assay; assay type: functional, cell-based; conditions: MCF7, 72 h
Method in brief: (§1)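 MTT growth assay in human cancer lines (MCF-7, HepG2, BGC-823, HeLa, A549), 72 h after treatment; 5-fluorouracil as reference. IC50 (μg/mL) taken as concentration giving 50% growth inhibition versus untreated control.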

HepG2 [2] = test: Cytotoxicity against human HepG2 cells assessed as cell growth inhibition after 72 hrs by MTT assay; assay type: functional, cell-based; conditions: HepG2, 72 h; method in brief: as §1
A549 [3] = test: Cytotoxicity against human A549 cells assessed as cell growth inhibition after 72 hrs by MTT assay; assay type: functional, cell-based; conditions: A549, 72 h; method in brief: as §1
HeLa [4] = test: Cytotoxicity against human HeLa cells assessed as cell growth inhibition after 72 hrs by MTT assay; assay type: functional, cell-based; method in brief: as §1
[5] = Cytotoxicity against human BCG823 cells assessed as cell growth inhibition after 72 hrs by MTT assay; assay type: functional, cell-based; conditions: BCG823, 72 h; method in brief: as §1
HeLa [6] = test: Cytotoxicity against human HeLa cells assessed as cell growth inhibition at 20 ug/ml after 72 hrs by MTT assay; assay type: functional; conditions: read-out: GI
MCF7 [7] = test: Cytotoxicity against human MCF7 cells assessed as cell growth inhibition at 20 ug/ml after 72 hrs by MTT assay; assay type: functional; conditions: MCF7, 72 h, read-out: GI
[8] = system: MCF-7, HepG2, BGC-823, HeLa, A549 cancer cell lines (Homo sapiens); test: Cytotoxicity against human MCF-7, HepG2, BGC-823, HeLa and A549 cells assessed as cell growth inhibition at 20 ug/ml after 72 hrs by MTT assay; conditions: read-out: GI
[9] = Cytotoxicity against human BCG823 cells assessed as cell growth inhibition at 20 ug/ml after 72 hrs by MTT assay; assay type: functional; conditions: BCG823, 72 h, read-out: GI
A549 [10] = test: Cytotoxicity against human A549 cells assessed as cell growth inhibition at 20 ug/ml after 72 hrs by MTT assay; assay type: functional; conditions: A549, 72 h, read-out: GI
HepG2 [11] = test: Cytotoxicity against human HepG2 cells assessed as cell growth inhibition at 20 ug/ml after 72 hrs by MTT assay; assay type: functional; conditions: HepG2, 72 h, read-out: GI

Row | SMILES | IC50 (MCF7 [1]) [µg/mL] | IC50 (HepG2 [2]) [µg/mL] | IC50 (A549 [3]) [µg/mL] | IC50 (HeLa [4]) [µg/mL] | IC50 [5] [µg/mL] | inhibition of growth at 20 µg/mL (HeLa [6]) [%] | inhibition of growth at 20 µg/mL (MCF7 [7]) [%] | inhibition at 72 h, 20 ug/ml [8] [%] | inhibition of growth at 20 µg/mL [9] [%] | inhibition of growth at 20 µg/mL (A549 [10]) [%] | inhibition of growth at 20 µg/mL (HepG2 [11]) [%]
1 | Cc1nc(N(C)C(=O)NC(=O)c2c(F)cccc2F)sc1C(=O)N/N=C/c1ccc(C(F)(F)F)cc1 | 30.6 (≈ 58.2 µM) | > 100 | 60.4 (≈ 115 µM) | 40.5 (≈ 77.2 µM) | 65.5 (≈ 125 µM) | – | – | – | – | – | –
2 | CN(C(=O)NC(=O)c1ccc(Cl)cc1Cl)c1nc(C(F)(F)F)c(C(=O)N/N=C/c2cc(C(F)(F)F)cc(C(F)(F)F)c2)s1 | > 100 | > 100 | > 100 | > 100 | > 100 | – | – | – | – | – | –
3 | Cc1nc(N(C)C(=O)NC(=O)c2c(F)cccc2F)sc1C(=O)N/N=C/c1ccccc1F | – | > 100 | – | – | – | – | – | – | – | – | –
4 | CN(C(=O)NC(=O)c1cccc([N+](=O)[O-])c1)c1nc(C(F)(F)F)c(C(=O)N/N=C/c2ccccc2C(F)(F)F)s1 | 4.73 (≈ 8.04 µM) | 4.8 (≈ 8.16 µM) | 5.45 (≈ 9.26 µM) | 4.15 (≈ 7.05 µM) | 3.97 (≈ 6.75 µM) | – | – | – | – | – | –
5 | CN(C(=O)NC(=O)c1c(F)cccc1F)c1nc(C(F)(F)F)c(C(=O)N/N=C/c2ccc(C(F)(F)F)cc2)s1 | 35.3 (≈ 61 µM) | 49.6 (≈ 85.6 µM) | 40.1 (≈ 69.2 µM) | 30.6 (≈ 52.8 µM) | 34.9 (≈ 60.2 µM) | – | – | – | – | – | –
6 | CN(C(=O)NC(=O)c1ccc(Cl)cc1Cl)c1nc(C(F)(F)F)c(C(=O)N/N=C/c2ccc([N+](=O)[O-])cc2)s1 | 6.74 (≈ 11.4 µM) | 6.85 (≈ 11.6 µM) | 6.44 (≈ 10.9 µM) | 5.12 (≈ 8.69 µM) | 2.13 (≈ 3.61 µM) | – | – | – | – | – | –
7 | CN(C(=O)NC(=O)c1ccc(Cl)cc1Cl)c1nc(C(F)(F)F)c(C(=O)N/N=C/c2cccc(C(F)(F)F)c2)s1 | 10.7 (≈ 17.5 µM) | 11.2 (≈ 18.3 µM) | 10.5 (≈ 17.2 µM) | 9.6 (≈ 15.7 µM) | 6.11 (≈ 9.98 µM) | – | – | – | – | – | –
8 | Cc1nc(N(C)C(=O)NC(=O)c2ccc(Cl)cc2Cl)sc1C(=O)N/N=C/c1ccc(C(F)(F)F)cc1 | 24.5 (≈ 43.9 µM) | > 100 | 30.2 (≈ 54.1 µM) | 20.3 (≈ 36.4 µM) | 38 (≈ 68 µM) | – | – | – | – | – | –
9 | COc1cc(/C=N/NC(=O)c2sc(N(C)C(=O)NC(=O)c3c(F)cccc3F)nc2C)cc(OC)c1OC | – | > 100 | – | – | – | – | – | – | – | – | –
10 | CN(C(=O)NC(=O)c1ccc(F)c(F)c1)c1nc(C(F)(F)F)c(C(=O)N/N=C/c2ccc([N+](=O)[O-])cc2)s1 | 4.81 (≈ 8.64 µM) | 6.23 (≈ 11.2 µM) | 5.78 (≈ 10.4 µM) | 5.08 (≈ 9.13 µM) | 2.99 (≈ 5.37 µM) | – | – | – | – | – | –
11 | CCOC(=O)c1sc(NC)nc1C | – | – | – | – | – | < 10 | < 10 | < 10 | < 10 | < 10 | < 10
12 | Cc1nc(N(C)C(=O)NC(=O)c2c(F)cccc2F)sc1C(=O)N/N=C/c1ccc(Cl)cc1 | – | > 100 | – | – | – | – | – | – | – | – | –
13 | CN(C(=O)NC(=O)c1ccccc1F)c1nc(C(F)(F)F)c(C(=O)N/N=C/c2ccc(C(F)(F)F)cc2)s1 | 4.98 (≈ 8.87 µM) | 4.56 (≈ 8.12 µM) | 5.68 (≈ 10.1 µM) | 3.97 (≈ 7.07 µM) | 3.87 (≈ 6.89 µM) | – | – | – | – | – | –
14 | CN(C(=O)NC(=O)c1ccc(Cl)cc1Cl)c1nc(C(F)(F)F)c(C(=O)N/N=C/c2ccc(C(F)(F)F)cc2)s1 | 8.42 (≈ 13.8 µM) | 12.4 (≈ 20.3 µM) | 9.4 (≈ 15.4 µM) | 7.99 (≈ 13 µM) | 3.08 (≈ 5.03 µM) | – | – | – | – | – | –
15 | CN(C(=O)NC(=O)c1ccc(F)c(F)c1)c1nc(C(F)(F)F)c(C(=O)N/N=C/c2ccccc2C(F)(F)F)s1 | 8.21 (≈ 14.2 µM) | 10.4 (≈ 17.9 µM) | 6.96 (≈ 12 µM) | 9.24 (≈ 15.9 µM) | 3.66 (≈ 6.32 µM) | – | – | – | – | – | –
16 | Cc1nc(N(C)C(=O)NC(=O)c2c(F)cccc2F)sc1C(=O)N/N=C/c1ccc(F)cc1 | – | > 100 | – | – | – | – | – | – | – | – | –
17 | CN(C(=O)NC(=O)c1ccccc1F)c1nc(C(F)(F)F)c(C(=O)N/N=C/c2cccc(C(F)(F)F)c2)s1 | 20.5 (≈ 36.6 µM) | 20.3 (≈ 36.2 µM) | 19.4 (≈ 34.6 µM) | 19.1 (≈ 34.1 µM) | 16.3 (≈ 29.1 µM) | – | – | – | – | – | –
18 | Cc1nc(N(C)C(=O)NC(=O)c2c(F)cccc2F)sc1C(=O)N/N=C/c1cc(C(F)(F)F)cc(C(F)(F)F)c1 | 11.6 (≈ 19.6 µM) | 11.4 (≈ 19.1 µM) | 13 (≈ 21.9 µM) | 12.2 (≈ 20.6 µM) | 14.1 (≈ 23.7 µM) | – | – | – | – | – | –
19 | CN(C(=O)NC(=O)c1ccc(C(F)(F)F)cc1)c1nc(C(F)(F)F)c(C(=O)N/N=C/c2cc(C(F)(F)F)cc(C(F)(F)F)c2)s1 | 7.37 (≈ 10.8 µM) | 8.35 (≈ 12.3 µM) | 5.9 (≈ 8.68 µM) | 5.78 (≈ 8.51 µM) | 1.77 (≈ 2.61 µM) | – | – | – | – | – | –
20 | COc1ccc(/C=N/NC(=O)c2sc(N(C)C(=O)NC(=O)c3c(F)cccc3F)nc2C)cc1 | – | 22.7 (≈ 46.5 µM) | – | – | – | – | – | – | – | – | –
21 | CN(C(=O)NC(=O)c1cccc(C(F)(F)F)c1)c1nc(C(F)(F)F)c(C(=O)N/N=C/c2cc(C(F)(F)F)cc(C(F)(F)F)c2)s1 | 6.08 (≈ 8.95 µM) | 5.38 (≈ 7.92 µM) | 8.2 (≈ 12.1 µM) | 5.34 (≈ 7.86 µM) | 5.23 (≈ 7.7 µM) | – | – | – | – | – | –

— ChEMBL document CHEMBL3813688, “Synthesis, antitumor activity and mechanism of action of novel 1,3-thiazole derivatives containing hydrazide-hydrazone and carboxamide moiety” (Bioorg Med Chem Lett, 2016)
